According to ChEMBL document CHEMBL3259610, “Liver S9 Fraction-Derived Metabolites of Curcumin Analogue UBS109” (ACS Med Chem Lett, 2014):
Activity calls are given as the source filed them. No cut-off for these calls is given here.

Assays:
[1] = Drug level in human liver S9 fraction treated with UBS109 at 1 uM using 1% DMSO measured at 60 mins by LC/MS-MS analysis in presence of NADPH; format: ADME, subcellular; details: s9, 1 h
Outline: (§1)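 Compound was incubated in pooled liver S9 fractions (mouse, cynomolgus monkey, human), mostly with NADPH and in 1% DMSO. Human S9 was also run without NADPH, and at 0.2% DMSO. Parent loss and metabolite formation were followed over time by LC–MS/MS, and half-life was derived from parent depletion.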

[2] = test system: Liver; assay: Drug level in human liver S9 fraction treated with UBS109 at 1 uM using 1% DMSO measured after 1 hr by LC/MS-MS analysis in absence of NADPH; format: ADME; details: s9, 1 h; outline: as §1
[3] = Growth inhibition of human TU212 cells after 48 hrs by neutral red dye uptake assay; format: functional; details: TU212, 48 h
Outline: (§2)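 TU212 (head and neck SCC) and MDA-MB-231 (breast adenocarcinoma) cells were exposed to compounds at 5 and 10 μM with DMSO below 0.1%. Viability was read by neutral red uptake. Error bars are standard error of the mean, and significance was tested by two-tailed t test.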

[4] = test system: MDA-MB-231; assay: Growth inhibition of human MDA-MB-231 cells after 48 hrs by neutral red dye-based assay; format: functional; details: MDA-MB-231, 48 h; outline: as §2
[5] = Plasma protein binding in mouse; format: ADME, organism-based; details: read-out: PPB (converted)
[6] = Half life in cynomolgus monkey liver S9 fraction at 1 uM using 1% DMSO; format: ADME, subcellular, Macaca fascicularis; outline: as §1
[7] = Drug metabolism in CD1 mouse liver S9 fraction assessed as (E)-1-methyl-3-(2-pyridinylmethyl)-5-(2-pyridinylmethylidene)-4-piperidone formation at 1 uM using 1% DMSO measured at 60 mins by LC/MS-MS analysis in presence of NADPH; format: ADME, subcellular; details: s9, 1 h; outline: as §1
[8] = Half life in human liver S9 fraction at 2 uM in absence of NADPH
[9] = Drug metabolism in human liver S9 fraction assessed as (E)-1-methyl-3-(2-pyridinylmethyl)-5-(2-pyridinylmethylidene)-4-piperidone formation at 1 uM using 1% DMSO measured at 60 mins by LC/MS-MS analysis in presence of NADPH; format: ADME, subcellular; details: s9, 1 h; outline: as §1
[10] = Metabolic stability in human liver S9 fraction assessed as remaining compound level at 2 uM using 0.2% DMSO measured after 1 hr by LC/MS-MS analysis in presence of NADPH; format: ADME, subcellular; details: read-out: Stability; outline: as §1
[11] = Drug metabolism in human liver S9 fraction assessed as (E)-1-methyl-3-(2-pyridinylmethyl)-5-(2-pyridinylmethylidene)-4-piperidone formation at 1 uM using 1% DMSO measured after 1 hr by LC/MS-MS analysis in absence of NADPH; format: ADME; details: s9, 1 h; outline: as §1
[12] = Drug metabolism in human liver S9 fraction assessed as (E)-1-methyl-3,5-bis(2-pyridinylmethylidene)-4-hydroxypiperidine formation at 1 uM using 1% DMSO measured at 60 mins by LC/MS-MS analysis in presence of NADPH; format: ADME, subcellular; details: s9, 1 h; outline: as §1
[13] = Drug metabolism in Beagle dog whole blood assessed as (E)-1-methyl-3-(2-pyridinylmethyl)-5-(2-pyridinylmethylidene)-4-piperidone formation at 1 uM after 2 hrs by LC/MS-MS analysis; format: ADME, tissue-based, Canis lupus familiaris
[14] = test system: TU212; assay: Cytotoxicity against human TU212 cells assessed as cell viability at 5 to 10 uM after 48 hrs by neutral red dye uptake assay; format: functional, cell-based; outline: as §2
[15] = Drug metabolism in human liver S9 fraction assessed as (E)-1-methyl-3,5-bis(2-pyridinylmethylidene)-4-hydroxypiperidine formation at 1 uM using 1% DMSO measured after 1 hr by LC/MS-MS analysis in absence of NADPH; format: ADME; details: s9, 1 h; outline: as §1
[16] = Elimination half life in mouse; format: ADME, organism-based; details: in vivo, read-out: beta t1/2 (converted)
[17] = Half life in CD1 mouse liver S9 fraction at 1 uM using 1% DMSO; format: ADME, subcellular; outline: as §1
[18] = Drug metabolism in Sprague-Dawley rat liver S9 fraction at 1 uM using 1% DMSO measured after 60 mins by LC/MS-MS analysis in presence of NADPH; format: ADME, subcellular; details: s9, 1 h
[19] = Half life in human liver S9 fraction at 2 uM using 0.2% DMSO in presence of NADPH; format: ADME, subcellular; outline: as §1
[20] = test system: Blood; assay: Drug metabolism in human whole blood assessed as (E)-1-methyl-3-(2-pyridinylmethyl)-5-(2-pyridinylmethylidene)-4-piperidone formation at 1 uM after 2 hrs by LC/MS-MS analysis; format: ADME, tissue-based
[21] = Metabolic stability in human liver S9 fraction assessed as remaining compound level at 2 uM using 0.2% DMSO measured after 1 hr by LC/MS-MS analysis in absence of NADPH; format: ADME; details: read-out: Stability; outline: as §1
[22] = Drug metabolism in cynomolgus monkey whole blood assessed as (E)-1-methyl-3-(2-pyridinylmethyl)-5-(2-pyridinylmethylidene)-4-piperidone formation at 1 uM after 2 hrs by LC/MS-MS analysis; format: ADME, tissue-based, Macaca fascicularis
[23] = Elimination half life in ND4 Swiss Webster mouse at 12.5 to 25 mg/kg, ip; format: ADME, organism-based; parameters: dose 12.5-25 mg/kg, route intraperitoneal; details: in vivo, read-out: beta t1/2
[24] = test system: Blood; assay: Drug level in human whole blood treated with UBS109 at 1 uM after 2 hrs by LC/MS-MS analysis; format: ADME, tissue-based
[25] = Drug level in cynomolgus monkey whole blood treated with UBS109 at 1 uM after 2 hrs by LC/MS-MS analysis; format: ADME, tissue-based, Macaca fascicularis
[26] = Drug level in CD1 mouse liver S9 fraction treated with UBS109 at 1 uM using 1% DMSO measured after 60 mins by LC/MS-MS analysis in presence of NADPH; format: ADME, subcellular; details: s9, 1 h; outline: as §1
[27] = Drug level in Beagle dog whole blood treated with UBS109 at 1 uM after 2 hrs by LC/MS-MS analysis; format: ADME, tissue-based, Canis lupus familiaris

In the case of CN1C/C(=C\c2ccccn2)C(O)/C(=C/c2ccccn2)C1 (configuration not stated), the Drug metabolism [1] is reported as “metabolite_detected”, the Drug metabolism [2] is reported as “metabolite_detected” and the GI50 [3] is reported as greater than 10 µM. The GI50 [4] was greater than 10 µM.
With CN1C/C(=C\c2ccccn2)C(=O)/C(=C/c2ccccn2)C1 the fraction unbound [5] was 0.06, the half-life at 1 µM [6] was 8 min and the Drug metabolism [7] was “metabolite_detected”. The half-life at 2 µM [8] was 18 min, the Drug metabolism [9] was “metabolite_detected” and the remaining at 1 h, 2 µM [10] was 4.1%. The Drug metabolism [11] was “metabolite_detected”, the Drug metabolism [12] was “metabolite_detected” and the Drug metabolism [13] was “metabolite_detected”. For the same compound, the Activity [14] was “Active”, the Drug metabolism [15] was “metabolite_detected” and the half-life [16] was 240 min. For the same compound, the half-life at 1 µM [17] was 38 min, the Drug metabolism [18] was “metabolite_detected” and the half-life at 2 µM [19] was 9 min. For the same compound, the Drug metabolism [20] was “metabolite_detected”, the remaining at 1 h, 2 µM [21] was 27.6% and the Drug metabolism [22] was “metabolite_detected”.
O=C1/C(=C/c2ccccn2)CNC/C1=C\c1ccccn1 showed a half-life [23] of no more than 1 min.
In the case of O=C1/C(=C/c2ccccc2F)CNC/C1=C\c1ccccc1F, the half-life [16] is reported as 60 min.
For CN1C/C(=C\c2ccccn2)C(=O)C(Cc2ccccn2)C1 (configuration not stated), the Drug metabolism [1] was “metabolite_detected”, the Drug metabolism [2] was “metabolite_detected” and the Drug metabolism [24] was “metabolite_detected”. The Drug metabolism [25] was “metabolite_detected”, the GI50 [3] was greater than 10 µM and the Drug metabolism [26] was “metabolite_detected”. For the same compound, the Drug metabolism [27] was “metabolite_detected” and the GI50 [4] was greater than 5 µM.
